Results as given in ChEMBL document CHEMBL1138264, “Aromatic lipoxin A4 and lipoxin B4 analogues display potent biological activities” (J Med Chem, 2007).
The source made the active and inactive calls. The calls are words filed in the database; no cut-off is given here.

Columns and labels:
THP-1 [1] = assay: Increase in human THP1 cells mediated phagocytosis of apoptotic polymorphonuclear leukocytes at 0.01 pM after 15 mins; format: functional, cell-based
How it was run: (§1)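 THP-1 cells differentiated with 100 nM PMA for 48 h (5 × 10^5 cells/well), pretreated 15 min at 37 °C, then co-incubated 2 h at 37 °C with 1 × 10^6 human PMNs made apoptotic by 20 h culture. Vehicle was 0.1% DMSO or ethanol. After cold PBS washes, myeloperoxidase staining; % THP-1 cells containing ≥1 PMN (≥400 cells, duplicate wells); n = 3.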

Mus musculus = assay: Decrease in zymosan-induced neutrophil accumulation in mouse model of peritonitis at 50 ug/kg, iv; format: functional, organism-based
How it was run: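 Zymosan A peritonitis in mice: analogue at 0.5-50 µg/kg given intravenously (vehicle n = 15; n = 6 per dose group), followed 5 min later by i.p. zymosan A, 1 mg in 0.5 mL sterile PBS. Peritoneal lavage at 4 h with PBS/3 mM EDTA/heparin. Cells Fc-blocked, stained with PE anti-Gr-1 and counted as neutrophils (Gr-1+). Mean ± SEM versus vehicle.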

THP-1 [2] = assay: Increase in human THP1 cells mediated phagocytosis of apoptotic polymorphonuclear leukocytes at 0.1 pM to 1 nM after 15 mins; format: functional, cell-based; how it was run: as §1
THP-1 [3] = assay: Increase in human THP1 cells adherence to laminin after 30 mins; format: functional, cell-based
How it was run: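 THP-1 cells loaded with 1 µM BCECF-AM for 20 min at 37 °C, then resuspended at 3.3 × 10^6/mL in PBS2+ with 0.1% BSA. Cells settled 10 min on laminin-coated wells, then given agonist or vehicle for 30 min at 37 °C. Washed, lysed in NaOH/SDS, fluorescence read. Percent adherence above vehicle; three experiments, each in triplicate.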

THP-1 [4] = assay: Induction of F-actin rearrangement in human THP1 cells at 1 nM after 15 mins; format: functional, cell-based
How it was run: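 PMA-differentiated THP-1 cells (1 × 10^6/well) on glass coverslips, exposed to stimulus at 1 nM for 15 min. Fixed in 3.8% paraformaldehyde, permeabilized with 0.1% Triton X-100, stained with 0.33 µmol/L Oregon Green-phalloidin for 30 min. F-actin localization imaged by fluorescence microscopy (×100 oil objective); three independent experiments.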

THP-1 [5] = assay: Increase in human THP1 cells mediated phagocytosis of apoptotic polymorphonuclear leukocytes at 1 pM in presence of pan-FPR/ALXR antagonist Boc2; format: functional, cell-based
How it was run: (§2)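 PMA-differentiated THP-1 cells given Boc2 (100 µM), with or without stimulus, for 15 min at 37 °C. Then co-incubated 2 h with apoptotic human PMNs. Phagocytosis scored by myeloperoxidase staining as % THP-1 cells containing PMNs; mean ± SEM, n = 3, compared with no Boc2.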

THP-1 [6] = assay: Increase in human THP1 cells mediated phagocytosis of apoptotic polymorphonuclear leukocytes at 0.01 pM to 1 nM after 15 mins; format: functional, cell-based; how it was run: as §1
THP-1 [7] = assay: Increase in human THP1 cells mediated phagocytosis of apoptotic polymorphonuclear leukocytes at 10 pM after 15 mins; format: functional, cell-based; how it was run: as §1
THP-1 [8] = assay: Increase in human THP1 cells mediated phagocytosis of apoptotic polymorphonuclear leukocytes at 1 nM after 15 mins; format: functional, cell-based; how it was run: as §1
THP-1 [9] = assay: Increase in human THP1 cells mediated phagocytosis of apoptotic polymorphonuclear leukocytes at 1 nM in presence of pan-FPR/ALXR antagonist Boc2; format: functional, cell-based; how it was run: as §2

Structure (SMILES): CCCCC[C@@H](O)c1ccccc1/C=C/[C@@H](O)[C@@H](O)CCCC(=O)OC
- Activity (THP-1 [1]): inactive
- Activity (Mus musculus): Active
- Activity (THP-1 [2]): Active
- Activity (THP-1 [3]): Active
- Activity (THP-1 [4]): Active
- Activity (THP-1 [5]): inactive

Structure (SMILES): CCCCC[C@@H](O)c1ccccc1/C=C/[C@@H](O)[C@@H](O)CCCC(=O)O
- Activity (THP-1 [6]): inactive

Structure (SMILES): CCCCC[C@H](O)[C@H](O)/C=C/c1ccccc1[C@@H](O)CCCC(=O)OC(C)(C)C
- Activity (THP-1 [4]): Active
- Activity (THP-1 [7]): Active

Structure (SMILES): CCCCC[C@H](O)c1ccccc1/C=C/[C@@H](O)[C@@H](O)CCCC(=O)OC
- Activity (THP-1 [8]): Active
- Activity (THP-1 [9]): inactive
- Activity (THP-1 [3]): Active
- Activity (THP-1 [4]): Active

Structure (SMILES): CCCCC[C@H](O)c1ccccc1/C=C/[C@@H](O)[C@@H](O)CCCC(=O)O
- Activity (THP-1 [6]): inactive

Structure (SMILES): CCCCC[C@H](O)/C=C/C=C\C=C\C=C\[C@@H](O)[C@@H](O)CCCC(=O)O
- Activity (THP-1 [9]): inactive
- Activity (THP-1 [2]): Active
